This excerpt belongs to a sample that is enriched for hits.
T cruzi repl: T. cruzi replication inhibition; 300,000 tested, 1.4% active; inhibition, % (concentration not given with the values); T. cruzi beta-gal in NIH3T3, luminescence, 90 h;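 active = mean inhibition across valid replicates above about 55%, limit read from the data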;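 also: signal also drops with host cell toxicity which is not excluded here; 0% = plate median of DMSO wells and 100% = zero luminescence signal; higher percent means less beta-gal luminescence so fewer parasites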
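assay system = mouse NIH/3T3 fibroblasts infected with β-gal-expressing T. cruzi Tulahuen C4 | input = 5,000 NIH/3T3 host cells per well | buffer or medium = DMEM plus 2% FBS | timing = 3 h host attachment, then at least 90 h co-culture | measured by = GalScreen luminescence, 60 min | evaluation = luminescence reflecting intracellular parasite burden, expressed as percent inhibition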
L major viab: reduces viability of Leishmania major promastigotes; resazurin fluorescence viability; inhibition, % at 10 µM; 200,000 tested, 9% active; AID 1063; in the data active = inhibition above about 50%;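 also: promastigotes grown with compound for 44 hours at 28 °C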
Redox H2O2 prof: compounds producing H2O2 with reducing agent – biochemical, NIH compound library profiling, artefact control for MLSCN library redox annotation, primary screen. 200,000 tested, 0.03% active. activation, % at 10 µM. DTT-dependent redox cycling H2O2, phenol red/HRP absorbance; 100% = 100 µM peroxide control, 0% = buffer;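 active = activation of at least 50% relative to the plate's high and low controls in the primary single-dose screen; inactive = activation below 50%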;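 also: compound incubated with DTT at 0.8 mM final as the reducing agent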
Lipid droplet: hepatic lipid droplet formation modulation. AML12 mouse hepatocytes, oleate lipid droplets, BODIPY imaging. inhibition, % at 6.5 µM. 240,000 tested, 0.4% active. AID 1656;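 active = lipid droplet intensity inhibited by at least 50%, with more than 500 cells counted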
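Assay system: AML12 hepatocytes (mouse); Probe or stimulus: oleic acid at 100 µM to induce lipid droplet formation; Dosing: compound at 6.5 µM only; Schedule: compound with oleate, overnight; Detection: fluorescence imaging, 20x objective, two fields per well; Measure: % inhibition of lipid droplet signal.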
MPTP block: permeability transition pore inhibition. isolated mouse mitochondria, Ca2+ swelling absorbance, 30 min. AID 602449. inhibition, % at 10 µM. 360,000 tested, 1.4% active;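 active = inhibition of 50% or more, scaled per plate between neutral and stimulator controls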;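 also: 0% = DMSO wells given calcium and 100% = 1 mM EGTA wells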
MPTP counter: Rhodamine 123 counter-screen of mitochondrial pore hits | shares compounds with MPTP block | isolated mitochondria, membrane potential, Rhodamine 123 fluorescence | inhibition, % at 10 µM | 5,000 tested, 78% active; in the data active = inhibition above about 22%;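 also: 0% = DMSO vehicle and 100% = positive control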
An asterisk follows results filed as active.

Screening CCc1cccc(NC(=O)Cn2cc(C=O)c3ccccc32)c1 returned T cruzi repl -4, L major viab 14, Redox H2O2 prof 0, Lipid droplet -24, MPTP block 73* and MPTP counter 50*.
For CC[n+]1c(/C=C2\Sc3ccccc3N2C)ccc2cccc(C)c21 the results were T cruzi repl 63*, L major viab 100*, Redox H2O2 prof -1, Lipid droplet -167, MPTP block 106* and MPTP counter 100*.
`Cc1cnc(C(=O)N2CCCC(C(=O)c3ccc(C(C)(C)C)cc3)C2)cn1` (stereo not drawn) gave T cruzi repl -1, L major viab 3, Redox H2O2 prof -1, Lipid droplet -15 and MPTP block 1.
Screening CCn1c(COc2ccccc2C)nnc1SCC(=O)N1CCN(c2ccccc2)CC1 returned T cruzi repl 2, L major viab 0, Redox H2O2 prof -4, Lipid droplet 40 and MPTP block 0.
For Nc1ccccc1-n1cccc1 the results were T cruzi repl -6, Lipid droplet -17 and MPTP block 1.
`O=C(Nc1ccccc1)Nc1csc2ccccc12` gave T cruzi repl 10, Lipid droplet -16, MPTP block 84* and MPTP counter 85*.
`O=C(Nc1ccccc1)Nc1nc(-c2ccc(F)cc2)cs1` gave T cruzi repl 17, L major viab -7, Redox H2O2 prof 0, Lipid droplet -5, MPTP block 92* and MPTP counter 86*.
COc1ccc(CNc2nc(S(=O)(=O)c3ccccc3)c(Cl)s2)cc1OC was read as T cruzi repl -5, L major viab 0, Redox H2O2 prof 0, Lipid droplet -1, MPTP block 82* and MPTP counter 64*.
Screening CCOc1ccc(C(=O)NCc2ccco2)cc1Cl returned T cruzi repl -15, Lipid droplet 4 and MPTP block 0.
CC(C)(C)NC(=O)Nc1ccc(Br)cc1 was read as T cruzi repl -7, L major viab 17, Redox H2O2 prof -2, Lipid droplet -7, MPTP block 58* and MPTP counter 77*.
Screening Cc1cc(-c2n[nH]c(=S)n2/N=C/c2cccc(O)c2)n[nH]1 returned T cruzi repl -8, Lipid droplet 14 and MPTP block 0.
Screening CCN1/C(=C/c2ccc3cc(C)ccc3[n+]2CC)Sc2ccccc21 returned T cruzi repl 53, L major viab 100*, Redox H2O2 prof 1, Lipid droplet -155, MPTP block 105* and MPTP counter 96*.
Screening CN1CCN(C(c2ccc(Br)cc2)c2cc(Cl)c3cccnc3c2O)CC1 (stereo not drawn) returned T cruzi repl 21, Lipid droplet -18, MPTP block 76* and MPTP counter -21.
For COc1cc(CCC(=O)Nc2nccs2)cc(OC)c1OC the results were T cruzi repl -8, Lipid droplet -18 and MPTP block -1.
Screening C=CCn1c(=O)c2c3c(sc2n2c(Nc4ccc(OC)cc4)nnc12)CCCC3 returned L major viab 38, Redox H2O2 prof 6, Lipid droplet -9 and MPTP block -1.
`CC(C)(C)S(=O)N1Cc2cc(C(=O)N3CCOCC3)nc(-c3cccc(Br)c3)c2[C@@H]1CCO` (stereo partly drawn) gave MPTP block 0.
`COc1ccc(NC(=S)Nc2ccc3snnc3c2)cc1` gave T cruzi repl -2, L major viab 54*, Redox H2O2 prof 0, Lipid droplet -3, MPTP block 73* and MPTP counter 79*.
For Cc1cc(C)cc(NC(=S)NCCSc2ccc(Cl)cc2)c1 the results were T cruzi repl 51, L major viab 16, Redox H2O2 prof 1, Lipid droplet 5, MPTP block 87* and MPTP counter 98*.
`O=C(CSC1CC(=O)N(CC(c2ccccc2)c2ccccc2)C1=O)Nc1ccc(Cl)cc1` (stereo not drawn) gave T cruzi repl 19, L major viab 14, Redox H2O2 prof -7, MPTP block 75* and MPTP counter 79*.
`COc1cc(C2NC(=O)NC(C)=C2[N+](=O)[O-])cc(OC)c1OC` (stereo not drawn) gave T cruzi repl -10, Lipid droplet 1 and MPTP block 0.
`N#Cc1nnn(-c2cc(Cl)cc(Cl)c2)c1N` gave T cruzi repl 18, Lipid droplet 0 and MPTP block 2.

Compound activity (PubChem)
